In brackets after ≈: the same amount, converted by molar mass.
How the values were obtained:
Staphylococcus aureus [1] = assay: Antibacterial activity against Staphylococcus aureus ATCC 6538 after 24 hrs by microdilution method; format: functional; details: ATCC 6538, 24 h
Procedure, shortened: (§1)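 Broth microdilution in 96-well plates. Bacterial suspensions were adjusted in sterile saline to 1.0 × 10⁵ CFU/ml, prepared daily and kept at 4 °C. Compound was added to LB broth with 1.0 × 10⁴ CFU per well and shaken at 160 rpm for 24 h at […] (so in the source). MIC is the lowest concentration with no visible growth under a binocular microscope. OD655 was also read. Duplicate, repeated three times.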

Bacillus cereus [2] = assay: Antibacterial activity against clinical isolate of Bacillus cereus after 24 hrs by microdilution method; format: functional; procedure, shortened: as §1
Micrococcus flavus [3] = assay: Antibacterial activity against Micrococcus flavus ATCC 10240 after 24 hrs by microdilution method; format: functional; details: ATCC 10240, 24 h; procedure, shortened: as §1
Listeria monocytogenes [4] = assay: Antibacterial activity against Listeria monocytogenes NCTC 7973 after 24 hrs by microdilution method; format: functional; details: NCTC 7973, 24 h; procedure, shortened: as §1
Pseudomonas aeruginosa [5] = assay: Antibacterial activity against Pseudomonas aeruginosa ATCC 27853 after 24 hrs by microdilution method; format: functional; details: ATCC 27853, 24 h; procedure, shortened: as §1
Salmonella typhimurium [6] = assay: Antibacterial activity against Salmonella Typhimurium ATCC 13311 after 24 hrs by microdilution method; format: functional, Salmonella enterica subsp. enterica serovar Typhimurium; details: Salmonella enterica, ATCC 13311, 24 h; procedure, shortened: as §1
Escherichia coli [7] = assay: Antibacterial activity against Escherichia coli ATCC 35210 after 24 hrs by microdilution method; format: functional; details: ATCC 35210, 24 h; procedure, shortened: as §1
Enterococcus faecalis [8] = assay: Antibacterial activity against Enterococcus faecalis isolated from human after 24 hrs by microdilution method; format: functional; procedure, shortened: as §1
Staphylococcus aureus [9] = assay: Antibacterial activity against Staphylococcus aureus ATCC 6538 incubated for 24 hrs followed by serial sub-cultivation for 24 hrs by microdilution method; format: functional; details: ATCC 6538, 24 h
Procedure, shortened: (§2)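 MBC: after the 24 h LB broth microdilution (1.0 × 10⁴ CFU per well, 160 rpm), wells were serially sub-cultured into fresh broth plates and incubated a further 24 h. MBC is the lowest concentration with no visible growth, taken as 99.5% killing of the original inoculum. Duplicate, repeated three times.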

Bacillus cereus [10] = assay: Antibacterial activity against clinical isolate of Bacillus cereus incubated for 24 hrs followed by serial sub-cultivation for 24 hrs by microdilution; format: functional; procedure, shortened: as §2
Micrococcus flavus [11] = assay: Antibacterial activity against Micrococcus flavus ATCC 10240 incubated for 24 hrs followed by serial sub-cultivation for 24 hrs by microdilution; format: functional; details: ATCC 10240, 24 h; procedure, shortened: as §2
Listeria monocytogenes [12] = assay: Antibacterial activity against Listeria monocytogenes NCTC 7973 incubated for 24 hrs followed by serial sub-cultivation for 24 hrs by microdilution; format: functional; details: NCTC 7973, 24 h; procedure, shortened: as §2
Pseudomonas aeruginosa [13] = assay: Antibacterial activity against Pseudomonas aeruginosa ATCC 27853 incubated for 24 hrs followed by serial sub-cultivation for 24 hrs by microdilution; format: functional; details: ATCC 27853, 24 h; procedure, shortened: as §2
Salmonella typhimurium [14] = assay: Antibacterial activity against Salmonella Typhimurium ATCC 13311 incubated for 24 hrs followed by serial sub-cultivation for 24 hrs by microdilution; format: functional, Salmonella enterica subsp. enterica serovar Typhimurium; details: Salmonella enterica, ATCC 13311, 24 h; procedure, shortened: as §2
Escherichia coli [15] = assay: Antibacterial activity against Escherichia coli ATCC 35210 incubated for 24 hrs followed by serial sub-cultivation for 24 hrs by microdilution; format: functional; details: ATCC 35210, 24 h; procedure, shortened: as §2
Enterococcus faecalis [16] = assay: Antibacterial activity against Enterococcus faecalis isolated from human incubated for 24 hrs followed by serial sub-cultivation for 24 hrs by microdilution; format: functional; procedure, shortened: as §2
Aspergillus ochraceus [17] = assay: Antifungal activity against Aspergillus ochraceus ATCC 12066 after 72 hrs by serial dilution technique; format: functional; details: ATCC 12066, 72 h
Procedure, shortened: (§3)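 Modified microdilution in 96-well plates. Fungi were kept on malt agar at 4 °C. Spores were washed off in sterile 0.85% saline with 0.1% Tween 80. Compounds were dissolved at 1 mg/ml in 5% DMSO with 0.1% Tween 80 and added to malt broth with inoculum. Plates were shaken at 160 rpm for 72 h at 28 °C. Duplicate, repeated three times.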

Aspergillus niger [18] = assay: Antifungal activity against Aspergillus niger ATCC 6275 after 72 hrs by serial dilution technique; format: functional; details: ATCC 6275, 72 h; procedure, shortened: as §3
Aspergillus flavus [19] = assay: Antifungal activity against Aspergillus flavus ATCC 9643 after 72 hrs by serial dilution technique; format: functional; details: ATCC 9643, 72 h; procedure, shortened: as §3
Talaromyces funiculosus [20] = assay: Antifungal activity against Penicillium funiculosum ATCC 36839 after 72 hrs by serial dilution technique; format: functional; details: ATCC 36839, 72 h; procedure, shortened: as §3
Penicillium ochrochloron [21] = assay: Antifungal activity against Penicillium ochrochloron ATCC 9112 after 72 hrs by serial dilution technique; format: functional; details: ATCC 9112, 72 h; procedure, shortened: as §3
Trichoderma viride [22] = assay: Antifungal activity against Trichoderma viride IAM 5061 after 72 hrs by serial dilution technique; format: functional; details: IAM 5061, 72 h; procedure, shortened: as §3
Candida albicans [23] = assay: Antifungal activity against Candida albicans isolated from human after 72 hrs by serial dilution technique; format: functional; procedure, shortened: as §3
Aspergillus ochraceus [24] = assay: Antifungal activity against Aspergillus ochraceus ATCC 12066 incubated for 72 hrs followed by serial sub-cultivation for 72 hrs by serial dilution technique; format: functional; details: ATCC 12066, 72 h
Procedure, shortened: (§4)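 MFC: material from 72 h malt broth microdilution wells was serially sub-cultured into fresh broth plates and incubated a further 72 h at 28 °C. Fungicidal concentration is taken from growth after sub-culture. Duplicate, repeated three times.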

Aspergillus fumigatus [25] = assay: Antifungal activity against Aspergillus fumigatus isolated from human incubated for 72 hrs followed by serial sub-cultivation for 72 hrs by serial dilution technique; format: functional; procedure, shortened: as §4
Aspergillus niger [26] = assay: Antifungal activity against Aspergillus niger ATCC 6275 incubated for 72 hrs followed by serial sub-cultivation for 72 hrs by serial dilution technique; format: functional; details: ATCC 6275, 72 h; procedure, shortened: as §4
Aspergillus flavus [27] = assay: Antifungal activity against Aspergillus flavus ATCC 9643 incubated for 72 hrs followed by serial sub-cultivation for 72 hrs by serial dilution technique; format: functional; details: ATCC 9643, 72 h; procedure, shortened: as §4
Talaromyces funiculosus [28] = assay: Antifungal activity against Penicillium funiculosum ATCC 36839 incubated for 72 hrs followed by serial sub-cultivation for 72 hrs by serial dilution technique; format: functional; details: ATCC 36839, 72 h; procedure, shortened: as §4
Penicillium ochrochloron [29] = assay: Antifungal activity against Penicillium ochrochloron ATCC 9112 incubated for 72 hrs followed by serial sub-cultivation for 72 hrs by serial dilution technique; format: functional; details: ATCC 9112, 72 h; procedure, shortened: as §4
Trichoderma viride [30] = assay: Antifungal activity against Trichoderma viride IAM 5061 incubated for 72 hrs followed by serial sub-cultivation for 72 hrs by serial dilution technique; format: functional; details: IAM 5061, 72 h; procedure, shortened: as §4
Candida albicans [31] = assay: Antifungal activity against Candida albicans isolated from human incubated for 72 hrs followed by serial sub-cultivation for 72 hrs by serial dilution technique; format: functional; procedure, shortened: as §4
Pseudomonas aeruginosa [32] = assay: Ratio of ampicillin MIC to compound MIC for Pseudomonas aeruginosa ATCC 27853; format: functional
Aspergillus ochraceus [33] = assay: Ratio of bifonazole to compound for Aspergillus ochraceus ATCC 12066; format: functional
Aspergillus niger [34] = assay: Ratio of bifonazole to compound for Aspergillus niger ATCC 6275; format: functional
Talaromyces funiculosus [35] = assay: Ratio of bifonazole to compound for Penicillium funiculosum ATCC 36839; format: functional
Penicillium ochrochloron [36] = assay: Ratio of bifonazole to compound for Penicillium ochrochloron ATCC 9112; format: functional
Trichoderma viride [37] = assay: Ratio of bifonazole to compound for Trichoderma viride IAM 5061; format: functional
Candida albicans [38] = assay: Ratio of bifonazole to compound for Candida albicans isolated from human; format: functional
Aspergillus ochraceus [39] = assay: Ratio of ketoconazole to compound for Aspergillus ochraceus ATCC 12066; format: functional
Aspergillus fumigatus [40] = assay: Ratio of ketoconazole to compound for Aspergillus fumigatus isolated from human; format: functional
Penicillium ochrochloron [41] = assay: Ratio of ketoconazole to compound for Penicillium ochrochloron ATCC 9112; format: functional
Candida albicans [42] = assay: Ratio of ketoconazole to compound for Candida albicans isolated from human; format: functional
Aspergillus ochraceus [43] = assay: Antifungal activity against Aspergillus ochraceus after 72 hrs by serial dilution technique

MIC (Staphylococcus aureus [1]): 94.6 µM (≈ 30 µg/mL)
MIC (Bacillus cereus [2]): 63.1 µM (≈ 20 µg/mL)
MIC (Micrococcus flavus [3]): 94.6 µM (≈ 30 µg/mL)
MIC (Listeria monocytogenes [4]): 94.6 µM (≈ 30 µg/mL)
MIC (Pseudomonas aeruginosa [5]): 47.3 µM (≈ 15 µg/mL)
MIC (Salmonella typhimurium [6]): 47.3 µM (≈ 15 µg/mL)
MIC (Escherichia coli [7]): 94.6 µM (≈ 30 µg/mL)
MIC (Enterococcus faecalis [8]): 47.3 µM (≈ 15 µg/mL)
MIC (Aspergillus ochraceus [17]): 63.1 µM (≈ 20 µg/mL)
MIC (Aspergillus niger [18]): 47.3 µM (≈ 15 µg/mL)
MIC (Aspergillus flavus [19]): 63.1 µM (≈ 20 µg/mL)
MIC (Talaromyces funiculosus [20]): 31.5 µM (≈ 10 µg/mL)
MIC (Penicillium ochrochloron [21]): 63.1 µM (≈ 20 µg/mL)
MIC (Trichoderma viride [22]): 47.3 µM (≈ 15 µg/mL)
MIC (Candida albicans [23]): 31.5 µM (≈ 10 µg/mL)
MIC (Aspergillus ochraceus [43]): 47.3 µM (≈ 15 µg/mL)
SMILES: CCNc1nc(C)c(C(=O)/C=C/c2ccc([N+](=O)[O-])cc2)s1
MBC (Staphylococcus aureus [9]): 94.6 µM (≈ 30 µg/mL)
MBC (Bacillus cereus [10]): 94.6 µM (≈ 30 µg/mL)
MBC (Micrococcus flavus [11]): 94.6 µM (≈ 30 µg/mL)
MBC (Listeria monocytogenes [12]): 94.6 µM (≈ 30 µg/mL)
MBC (Pseudomonas aeruginosa [13]): 63.1 µM (≈ 20 µg/mL)
MBC (Salmonella typhimurium [14]): 63.1 µM (≈ 20 µg/mL)
MBC (Escherichia coli [15]): 94.6 µM (≈ 30 µg/mL)
MBC (Enterococcus faecalis [16]): 63.1 µM (≈ 20 µg/mL)
MFC (Aspergillus ochraceus [24]): 78.8 µM (≈ 25 µg/mL)
MFC (Aspergillus fumigatus [25]): 63.1 µM (≈ 20 µg/mL)
MFC (Aspergillus niger [26]): 63.1 µM (≈ 20 µg/mL)
MFC (Aspergillus flavus [27]): 78.8 µM (≈ 25 µg/mL)
MFC (Talaromyces funiculosus [28]): 63.1 µM (≈ 20 µg/mL)
MFC (Penicillium ochrochloron [29]): 78.8 µM (≈ 25 µg/mL)
MFC (Trichoderma viride [30]): 63.1 µM (≈ 20 µg/mL)
MFC (Candida albicans [31]): 63.1 µM (≈ 20 µg/mL)
Ratio (Pseudomonas aeruginosa [32]): 10
Ratio (Aspergillus ochraceus [33]): 10
Ratio (Aspergillus niger [34]): 10
Ratio (Talaromyces funiculosus [35]): 10
Ratio (Penicillium ochrochloron [36]): 10
Ratio (Trichoderma viride [37]): 10
Ratio (Candida albicans [38]): 10
Ratio (Aspergillus ochraceus [39]): 10
Ratio (Aspergillus fumigatus [40]): 10
Ratio (Penicillium ochrochloron [41]): 10
Ratio (Candida albicans [42]): 10
